The source made the active and inactive calls. The rule behind the calls is not given here.
How the values were obtained:
[1] = test system: RAW264.7; experiment: Anti-inflammatory activity in mouse RAW264.7 cells assessed as inhibition of LPS-induced IL-6 production at 10 to 40 uM preincubated for 2 hrs followed by LPS addition measured after 20 hrs by ELISA; type: functional, cell-based
Procedure, shortened: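 RAW264.7 cells are pretreated 2 h with compound at 40 or 10 μM, then held with or without LPS (1 μg mL–1) for 20 h. Supernatant IL-6 is quantified by ELISA. Results are means ± SD (n = 3) of at least three independent experiments.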

[2] = test system: RAW264.7; experiment: Anti-inflammatory activity in mouse RAW264.7 cells assessed as inhibition of LPS-induced NO production at 40 uM preincubated for 2 hrs followed by LPS addition measured after 20 hrs by Griess assay relative to control; type: functional
Procedure, shortened: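 Macrophages (RAW264.7) are pretreated 2 h with compound at 40 μM, then held with or without LPS (1 μg mL–1) for 20 h. Released NO is measured with Griess reagent. Results are means ± SD (n = 3) from at least three independent experiments.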

[3] = Cytotoxicity against mouse RAW264.7 cells assessed as cell viability at 40 uM after 24 hrs by MTT assay relative to control; type: cell-based; settings: read-out: Activity
[4] = test system: Mus musculus; experiment: Anti-inflammatory activity in C57BL6 mouse model of CCl4-induced hepatic fibrosis assessed as reduction in inflammatory cell infiltration in hepatic tissue at 0.1 mg/kg, ig administered 2 times per week for 4 weeks by H and E staining based assay; type: functional, organism-based
Procedure, shortened: (§1)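 Male SPF C57BL6 mice (20 ± 2 g), acclimatized for at least one week under controlled temperature, humidity and light cycle. Hepatic fibrosis was induced with CCl4, with control and model groups run alongside. Liver tissue was H&E-stained and examined by light microscopy for inflammatory cell infiltration, hepatocyte degeneration and fibrosis.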

[5] = test system: Mus musculus; experiment: Anti-inflammatory activity in C57BL6 mouse model of CCl4-induced hepatic fibrosis assessed as reduction in hepatic fibrosis at 0.1 mg/kg, ig administered 2 times per week for 4 weeks by H and E staining based assay; type: functional, organism-based; procedure, shortened: as §1
[6] = test system: Mus musculus; experiment: Anti-inflammatory activity in C57BL6 mouse model of CCl4-induced hepatic fibrosis assessed as reduction in blue collagen fibers in hepatic tissue at 0.1 mg/kg, ig administered 2 times per week for 4 weeks by masson staining based assay; type: functional, organism-based
Procedure, shortened: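 Male SPF C57BL6 mice (20 ± 2 g), housed at 22 ± 2 °C and 50% humidity with a 12 h light/dark cycle, acclimatized for at least one week. CCl4-induced hepatic fibrosis model, groups compared with untreated control and CCl4 model groups. Liver sections were Masson-stained, and blue collagen fibers were scored by light microscopy.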

[7] = test system: Mus musculus; experiment: Anti-inflammatory activity in C57BL6 mouse model of CCl4-induced hepatic fibrosis assessed as reduction in inflammatory cell infiltration in hepatic tissue at 100 to 200 mg/kg, ig administered 2 times per week for 4 weeks by H and E staining based assay; type: functional, organism-based
Procedure, shortened: (§2)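 Male SPF C57BL6 mice (20 ± 2 g) are acclimatized at least one week at 22 ± 2 °C, 50% humidity, 12 h light/dark, with free food and water. CCl4 induces hepatic fibrosis. Groups are control, model, colchicine 0.1 mg kg–1, and test article at 100 or 200 mg kg–1. Liver sections are scored by light microscopy after H&E and Masson staining.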

[8] = test system: Mus musculus; experiment: Anti-inflammatory activity in C57BL6 mouse model of CCl4-induced hepatic fibrosis assessed as reduction in blue collagen fibers in hepatic tissue at 100 to 200 mg/kg, ig administered 2 times per week for 4 weeks by masson staining based assay; type: functional, organism-based; procedure, shortened: as §2
[9] = test system: Mus musculus; experiment: Anti-inflammatory activity in C57BL6 mouse model of CCl4-induced hepatic fibrosis assessed as reduction in hepatic fibrosis at 100 to 200 mg/kg, ig administered 2 times per week for 4 weeks by H and E staining based assay; type: functional, organism-based; procedure, shortened: as §2
[10] = test system: RAW264.7; experiment: Anti-inflammatory activity in mouse RAW264.7 cells assessed as inhibition of LPS-induced COX2 protein expression measured after 20 hrs by Western blot analysis; type: functional, cell-based
Procedure, shortened: (§3)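 RAW264.7 cells are treated with graded concentrations of test article, then held with or without LPS (1 μg mL–1) for 20 h. iNOS and COX-2 protein are measured. The NF-κB inhibitor Bay 11-7082 (20 μM) serves as reference. Results are means ± SD (n = 3) of at least three independent experiments.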

[11] = target: Transcription factor p65 (Mus musculus) (UniProt Q04207); experiment: Inhibition of LPS-induced NF-kB p65 phosphorylation in mouse RAW264.7 cells at 10 to 30 uM after 30 mins by Western blot analysis; type: cell-based
Procedure, shortened: (§4)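 RAW264.7 cells are exposed to 10–30 μM test article plus LPS (1 μg mL–1) for 30 min. Total and phosphorylated proteins are probed by western blot: NF-κB p65 and IκB, with Bay 11-7082 (20 μM) as reference, and JNK, ERK1/2 and p38 MAPK. Results are means ± SD (n = 3) from at least three independent experiments.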

[12] = test system: RAW264.7; experiment: Inhibition of LPS-induced ERK phosphorylation in mouse RAW264.7 cells after 30 mins by Western blot analysis; type: cell-based; procedure, shortened: as §4
[13] = Inhibition of LPS-induced IkBalpha phosphorylation in mouse RAW264.7 cells at 10 to 30 uM after 30 mins by Western blot analysis
[14] = test system: RAW264.7; experiment: Anti-inflammatory activity in mouse RAW264.7 cells assessed as inhibition of LPS-induced iNOS protein expression measured after 20 hrs by Western blot analysis; type: functional, cell-based; procedure, shortened: as §3
[15] = target: Transcription factor p65 (Mus musculus) (UniProt Q04207); experiment: Inhibition of LPS-induced NF-kB p65 nuclear tanslocation in mouse RAW264.7 cells at 20 to 30 uM preincubated for 1 hr followed by LPS addition measured after 3 hrs by DAPI staining based immunofluorescence assay; type: cell-based
Procedure, shortened: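 For p65 nuclear translocation, RAW264.7 cells are pretreated 1 h with test article, then stimulated with LPS (1 μg mL–1) for 3 h before immunofluorescence imaging.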

Sequence of Transcription factor p65 (Mus musculus) (Q04207 whole entry): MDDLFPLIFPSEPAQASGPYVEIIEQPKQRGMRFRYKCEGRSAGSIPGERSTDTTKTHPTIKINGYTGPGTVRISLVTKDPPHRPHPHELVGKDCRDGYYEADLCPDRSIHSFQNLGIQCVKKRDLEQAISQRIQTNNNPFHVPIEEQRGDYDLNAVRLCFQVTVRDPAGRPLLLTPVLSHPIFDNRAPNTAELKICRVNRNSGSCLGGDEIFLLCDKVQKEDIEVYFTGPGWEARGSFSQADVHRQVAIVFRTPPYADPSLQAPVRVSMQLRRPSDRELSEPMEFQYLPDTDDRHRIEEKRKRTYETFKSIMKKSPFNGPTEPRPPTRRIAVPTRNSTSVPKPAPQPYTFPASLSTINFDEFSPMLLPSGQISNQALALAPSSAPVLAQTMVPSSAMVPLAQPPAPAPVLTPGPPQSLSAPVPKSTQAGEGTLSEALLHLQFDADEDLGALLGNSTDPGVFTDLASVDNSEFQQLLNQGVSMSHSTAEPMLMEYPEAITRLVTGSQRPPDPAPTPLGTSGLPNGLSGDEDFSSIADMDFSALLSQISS

Compound: CC1(C)[C@@H](O)CC[C@]2(C)[C@H]3C(=O)C=C4[C@@H]5C[C@@](C)(C(=O)O)CC[C@]5(C)CC[C@@]4(C)[C@]3(C)CC[C@@H]12 [ENOXOLONE]
- inhibition [1]: Active
- inhibition [2]: Active
- viability at 24 h, 40 µM [3]: > 96%

Compound: COc1cc2c(c(OC)c1OC)-c1ccc(OC)c(=O)cc1[C@@H](NC(C)=O)CC2
- Activity [4]: Active
- Activity [5]: Active
- Activity [6]: Active

Compound: CC1(C)[C@@H](O[C@H]2O[C@H](C(=O)O)[C@@H](O)[C@H](O)[C@H]2O)CC[C@]2(C)[C@H]3C(=O)C=C4[C@@H]5C[C@@](C)(C(=O)O)CC[C@]5(C)CC[C@@]4(C)[C@]3(C)CC[C@@H]12
- inhibition [1]: Active
- inhibition [2]: Active
- viability at 24 h, 40 µM [3]: > 96%

Compound: CC1(C)[C@@H](O)CC[C@]2(C)[C@H]3C(=O)C=C4[C@H]5C[C@@](C)(C(=O)O)CC[C@]5(C)CC[C@@]4(C)[C@]3(C)CC[C@@H]12 [18alpha-GLYCYRRHETINIC ACID]
- inhibition [1]: Active
- inhibition [2]: Active
- viability at 24 h, 40 µM [3]: > 96%

Compound: CC1(C)[C@@H](O[C@H]2O[C@H](C(=O)O)[C@@H](O)[C@H](O)[C@H]2O[C@@H]2O[C@H](C(=O)O)[C@@H](O)[C@H](O)[C@H]2O)CC[C@]2(C)[C@H]3C(=O)C=C4[C@@H]5C[C@@](C)(C(=O)O)CC[C@]5(C)CC[C@@]4(C)[C@]3(C)CC[C@@H]12 [GLYCYRRHIZIN]
- inhibition [1]: Active
- inhibition [2]: Active
- viability at 24 h, 40 µM [3]: > 96%

Compound: CC1(C)[C@@H](O[C@H]2O[C@H](C(=O)O)[C@@H](O)[C@H](O)[C@H]2O)CC[C@]2(C)[C@H]3C(=O)C=C4[C@H]5C[C@@](C)(C(=O)O)CC[C@]5(C)CC[C@@]4(C)[C@]3(C)CC[C@@H]12
- Activity [7]: Active
- inhibition [1]: Active
- Activity [8]: Active
- Activity [9]: Active
- inhibition [10]: Dose-dependent effect
- inhibition at 40 µM [2]: > 70%
- inhibition [11]: Active
- viability at 24 h, 40 µM [3]: > 96%
- inhibition [12]: Dose-dependent effect
- inhibition [13]: Active
- inhibition [14]: Dose-dependent effect
- inhibition [15]: Active

Compound: CC1(C)[C@@H](O[C@H]2O[C@H](C(=O)O)[C@@H](O)[C@H](O)[C@H]2O[C@@H]2O[C@H](C(=O)O)[C@@H](O)[C@H](O)[C@H]2O)CC[C@]2(C)[C@H]3C(=O)C=C4[C@H]5C[C@@](C)(C(=O)O)CC[C@]5(C)CC[C@@]4(C)[C@]3(C)CC[C@@H]12
- inhibition [1]: Active
- inhibition [2]: Active
- viability at 24 h, 40 µM [3]: > 96%
